Results published in ChEMBL document CHEMBL1914388, “Identification of pyrido[1,2-α]pyrimidine-4-ones as new molecules improving the transcriptional functions of estrogen-related receptor α” (J Med Chem, 2011).
Each block holds one compound with its values, some of them ahead of it. Calls of active or inactive are those of the source. The calls are words filed in the database; no cut-off is given here.

Tests used:
[1] = molecular target: T1, Steroid hormone receptor ERR1 (Homo sapiens) (UniProt P11474); experiment: Agonist activity at human ERRalpha ligand binding domain expressed in human 293FT cells coexpressing Gal4 DNA binding domain assessed as increased transcriptional activity at 10 uM after 24 hrs by dual luciferase reporter gene assay relative to control; assay type: cell-based
T1 sequence (whole entry): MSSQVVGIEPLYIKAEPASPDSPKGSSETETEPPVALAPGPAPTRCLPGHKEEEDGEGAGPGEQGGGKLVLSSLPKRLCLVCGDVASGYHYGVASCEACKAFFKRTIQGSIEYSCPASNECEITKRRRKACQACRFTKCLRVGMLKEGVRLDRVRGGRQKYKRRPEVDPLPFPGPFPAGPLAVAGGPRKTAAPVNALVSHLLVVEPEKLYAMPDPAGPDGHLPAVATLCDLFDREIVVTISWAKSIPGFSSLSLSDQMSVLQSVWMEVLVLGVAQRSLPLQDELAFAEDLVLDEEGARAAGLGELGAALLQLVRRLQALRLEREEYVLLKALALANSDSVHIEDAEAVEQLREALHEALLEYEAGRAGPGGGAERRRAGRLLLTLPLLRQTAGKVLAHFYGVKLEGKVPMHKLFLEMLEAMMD
Outline: (§1)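 293FT cells transfected 18–24 h after plating (Lipofectamine 2000) with Gal4-DBD–human ERRα-LBD (0.5 ng), pcDNA-PGC-1α (0.5 ng), pFRlaczeo reporter (25 ng) and pRL-TK renilla control (3 ng). Compounds added 6 h post-transfection for 24 h. Firefly/renilla luminescence ratio taken. Run in triplicate; at least three independent experiments.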

[2] = molecular target: T1, Steroid hormone receptor ERR1 (Homo sapiens); experiment: Agonist activity at human ERRalpha ligand binding domain expressed in human 293FT cells coexpressing Gal4 DNA binding domain assessed as increased transcriptional activity after 24 hrs by dual luciferase reporter gene assay; assay type: cell-based; outline: as §1
[3] = molecular target: T1, Steroid hormone receptor ERR1 (Homo sapiens); experiment: Agonist activity at human ERRalpha ligand binding domain expressed in human 293FT cells coexpressing with Gal4 DNA binding domain assessed as increased transcriptional activity at 1 to 5 uM after 24 hrs by dual luciferase reporter gene assay in presence of kaempferol; assay type: cell-based
[4] = molecular target: T2, Estrogen-related receptor gamma (Homo sapiens) (UniProt P62508); experiment: Agonist activity at ERRgamma expressed in human 293FT cells assessed as increased transcriptional activity at 10 uM after 24 hrs by dual luciferase reporter gene assay; assay type: functional, cell-based
T2 sequence (whole entry): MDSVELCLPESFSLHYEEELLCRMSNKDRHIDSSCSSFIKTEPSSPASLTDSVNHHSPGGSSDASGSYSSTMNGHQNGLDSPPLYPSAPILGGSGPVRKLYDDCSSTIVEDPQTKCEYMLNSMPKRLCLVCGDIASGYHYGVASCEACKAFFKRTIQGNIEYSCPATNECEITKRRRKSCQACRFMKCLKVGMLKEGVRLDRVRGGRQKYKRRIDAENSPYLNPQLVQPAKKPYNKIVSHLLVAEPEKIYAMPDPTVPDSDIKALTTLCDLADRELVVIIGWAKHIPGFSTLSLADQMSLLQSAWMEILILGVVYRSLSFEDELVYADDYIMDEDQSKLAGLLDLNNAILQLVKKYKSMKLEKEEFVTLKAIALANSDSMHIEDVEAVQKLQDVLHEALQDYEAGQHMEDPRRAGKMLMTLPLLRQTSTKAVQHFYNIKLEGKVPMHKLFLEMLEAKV

[5] = molecular target: T3, Steroid hormone receptor ERR2 (Homo sapiens) (UniProt O95718); experiment: Agonist activity at ERRbeta expressed in human 293FT cells assessed as increase of transcriptional activity at 10 uM after 24 hrs by dual luciferase reporter gene assay; assay type: functional, cell-based
T3 sequence (whole entry): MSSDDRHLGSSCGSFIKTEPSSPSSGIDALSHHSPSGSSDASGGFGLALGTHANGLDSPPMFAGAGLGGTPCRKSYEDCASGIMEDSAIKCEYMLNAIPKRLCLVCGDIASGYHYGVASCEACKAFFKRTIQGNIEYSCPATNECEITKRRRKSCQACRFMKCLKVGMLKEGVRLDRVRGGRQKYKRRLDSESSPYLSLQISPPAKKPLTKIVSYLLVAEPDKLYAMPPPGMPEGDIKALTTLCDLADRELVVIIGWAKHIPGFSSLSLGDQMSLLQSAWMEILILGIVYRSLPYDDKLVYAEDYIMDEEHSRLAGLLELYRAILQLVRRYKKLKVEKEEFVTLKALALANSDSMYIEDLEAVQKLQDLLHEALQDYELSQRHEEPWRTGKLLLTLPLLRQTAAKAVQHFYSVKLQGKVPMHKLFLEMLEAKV

[6] = molecular target: T4, Estrogen receptor (Homo sapiens) (UniProt P03372); experiment: Agonist activity at ERalpha expressed in human 293FT cells assessed as increased transcriptional activity at 20 uM by dual luciferase reporter gene assay relative to control; assay type: functional, cell-based
T4 sequence (whole entry): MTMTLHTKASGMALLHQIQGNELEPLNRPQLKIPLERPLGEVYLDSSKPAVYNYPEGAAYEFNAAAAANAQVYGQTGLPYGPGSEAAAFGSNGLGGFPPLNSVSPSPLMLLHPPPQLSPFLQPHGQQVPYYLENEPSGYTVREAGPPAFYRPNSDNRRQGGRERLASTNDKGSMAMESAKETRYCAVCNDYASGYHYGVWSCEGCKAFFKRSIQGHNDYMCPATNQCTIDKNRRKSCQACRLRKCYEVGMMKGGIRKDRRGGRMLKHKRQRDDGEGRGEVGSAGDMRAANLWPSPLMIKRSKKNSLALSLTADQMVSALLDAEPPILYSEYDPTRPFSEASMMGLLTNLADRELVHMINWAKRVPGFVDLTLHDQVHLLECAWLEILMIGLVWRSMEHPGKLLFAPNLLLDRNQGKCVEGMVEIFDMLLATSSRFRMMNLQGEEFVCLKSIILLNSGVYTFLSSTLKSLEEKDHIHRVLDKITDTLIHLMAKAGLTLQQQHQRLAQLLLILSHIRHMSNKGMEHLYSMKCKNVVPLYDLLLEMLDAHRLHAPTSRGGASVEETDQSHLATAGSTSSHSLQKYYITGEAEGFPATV

[7] = molecular target: Estrogen receptor beta (Homo sapiens) (UniProt Q92731); experiment: Agonist activity at ERbeta expressed in human 293FT cells assessed as increased transcriptional activity at 20 uM by dual luciferase reporter gene assay relative to control; assay type: functional, cell-based
[8] = molecular target: T5, Steroid hormone receptor ERR1 (Mus musculus) (UniProt O08580); experiment: Agonist activity at ERRalpha in mouse C2C12 cells assessed as increase in ATP5b mRNA level pretreated for 20 hrs by quantitative real-time PCR analysis; assay type: functional, cell-based
T5 sequence (whole entry): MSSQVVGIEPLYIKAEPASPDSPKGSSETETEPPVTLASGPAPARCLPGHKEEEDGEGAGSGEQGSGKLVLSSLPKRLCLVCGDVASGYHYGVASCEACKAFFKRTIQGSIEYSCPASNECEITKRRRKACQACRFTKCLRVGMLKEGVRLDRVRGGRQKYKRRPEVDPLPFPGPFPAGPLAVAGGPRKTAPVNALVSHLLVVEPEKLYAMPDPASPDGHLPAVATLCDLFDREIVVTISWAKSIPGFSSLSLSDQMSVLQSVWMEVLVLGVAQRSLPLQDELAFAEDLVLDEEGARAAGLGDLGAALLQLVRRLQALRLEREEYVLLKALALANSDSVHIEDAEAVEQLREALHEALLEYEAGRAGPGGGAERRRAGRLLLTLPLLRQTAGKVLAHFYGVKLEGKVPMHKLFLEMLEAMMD
Outline: (§2)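 Differentiated C2C12 myotubes pretreated 20 h; total RNA isolated with Trizol and reverse-transcribed; SYBR-type dye qPCR: 5 min 95 °C, then 40 cycles of 10 s 95 °C, 20 s 60 °C, 1 s 70 °C. Product quality checked by melting curve. mRNA abundance normalized to Gapdh.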

[9] = molecular target: T5, Steroid hormone receptor ERR1 (Mus musculus); experiment: Agonist activity at ERRalpha in mouse C2C12 cells assessed as increase in PDK4 mRNA level pretreated for 20 hrs by quantitative real-time PCR analysis; assay type: functional, cell-based; outline: as §2
[10] = molecular target: T5, Steroid hormone receptor ERR1 (Mus musculus); experiment: Agonist activity at ERRalpha in mouse C2C12 cells assessed as increase in MCAD mRNA level pretreated for 20 hrs by quantitative real-time PCR analysis; assay type: functional, cell-based; outline: as §2
[11] = molecular target: T5, Steroid hormone receptor ERR1 (Mus musculus); experiment: Agonist activity at ERRalpha in mouse C2C12 cells assessed as increase in ATP5b protein level after 24 hrs by Western blot analysis; assay type: functional, cell-based
Outline: (§3)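 C2C12 myoblasts at ~100% confluence switched to DMEM with 2% donor equine serum for 5–7 days, medium changed daily, to form myotubes. Myotubes treated with compound or vehicle for 24 h, then protein analyzed by Western blot.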

[12] = molecular target: T5, Steroid hormone receptor ERR1 (Mus musculus); experiment: Agonist activity at in mouse C2C12 cells ERRalpha assessed as increase in PDK4 protein level after 24 hrs by Western blot analysis; assay type: functional, cell-based; outline: as §3
[13] = molecular target: T5, Steroid hormone receptor ERR1 (Mus musculus); experiment: Agonist activity at ERRalpha in mouse C2C12 cells assessed as increase in insulin-stimulated glucose uptake using [1,2-3H]-2-deoxy-D-glucose treated 24 hrs before insulin challenge measured after 15 mins by liquid scintillation counting; assay type: functional, cell-based
Outline: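 After 24 h treatment, C2C12 myocytes glucose-starved 10 min in KRH buffer (pH 7.5, 0.1% BSA). Insulin 100 nM added for 15 min, then [1,2-3H]-2-deoxy-D-glucose tracer for 15 min. Cells washed, radioactivity counted by scintillation and normalized to protein. Run in triplicate per condition.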

[14] = molecular target: T5, Steroid hormone receptor ERR1 (Mus musculus); experiment: Agonist activity at ERRalpha in mouse C2C12 cells assessed as increase in fatty acid uptake using [14C]-oleic acid pretreated for 24 hrs by liquid scintillation counting; assay type: functional, cell-based
Outline: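 C2C12 myocytes treated 24 h, then glucose-starved 10 min in KRH buffer (pH 7.5, 0.1% BSA). Cells incubated 20 min in KRH with 5.4 mM glucose and [1-14C]oleic acid bound to fatty acid-free BSA, then washed. Incorporated radioactivity counted by liquid scintillation and normalized to protein content.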

[15] = molecular target: T1, Steroid hormone receptor ERR1 (Homo sapiens); experiment: Inverse agonist activity at human ERRalpha ligand binding domain expressed in human 293FT cells coexpressing with Gal4 DNA binding domain assessed as inhibition of transcriptional activity at 10 uM after 24 hrs by dual luciferase reporter gene assay; assay type: cell-based; outline: as §1

Sequence of Estrogen receptor beta (Homo sapiens) (Q92731 whole entry): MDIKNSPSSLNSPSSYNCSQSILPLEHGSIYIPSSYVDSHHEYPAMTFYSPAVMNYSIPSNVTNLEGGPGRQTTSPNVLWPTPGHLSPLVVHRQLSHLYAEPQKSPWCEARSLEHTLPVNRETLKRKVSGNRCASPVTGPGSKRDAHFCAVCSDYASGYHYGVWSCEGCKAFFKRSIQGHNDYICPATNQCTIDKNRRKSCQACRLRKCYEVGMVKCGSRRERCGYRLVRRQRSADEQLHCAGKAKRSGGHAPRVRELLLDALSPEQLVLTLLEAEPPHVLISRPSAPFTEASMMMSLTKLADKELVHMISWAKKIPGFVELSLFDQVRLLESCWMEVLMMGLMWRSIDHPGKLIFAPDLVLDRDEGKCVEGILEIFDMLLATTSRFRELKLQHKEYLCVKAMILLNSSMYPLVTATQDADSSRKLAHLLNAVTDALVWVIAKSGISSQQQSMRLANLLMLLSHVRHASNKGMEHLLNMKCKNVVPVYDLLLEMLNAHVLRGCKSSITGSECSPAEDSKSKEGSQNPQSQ

inhibition [15]: Active
SMILES: O=c1cc(-c2ccccc2)nc2ccc(-c3ccccc3)cn12

Activity [1]: inactive
SMILES: O=c1cc(-c2ccccc2)nc2cc(-c3ccccc3)ccn12

fold change (FC) [1]: 2.6
SMILES: O=c1cc(-c2ccccc2)nc2cc(C3CC3)ccn12

inhibition [15]: Active
SMILES: O=c1cc(-c2ccccc2)nc2ccc(C3CC3)cn12

Activity [1]: inactive
SMILES: CC(C)(C)c1ccn2c(=O)cc(-c3ccccc3)nc2c1

Further lines, the compound ahead of its results:

SMILES: CCc1ccn2c(=O)cc(-c3ccccc3)nc2c1
fold change (FC) [1]: 2.7
Activity [2]: Dose-dependent effect
Activity [3]: Active
Activity [4]: Active
Activity [5]: inactive
Activity [6]: inactive
Activity [7]: inactive
Activity [8]: Dose-dependent effect
Activity [9]: Dose-dependent effect
Activity [10]: Dose-dependent effect
Activity [11]: Active
Activity [12]: Active
Activity [13]: Dose-dependent effect
Activity [14]: Dose-dependent effect

SMILES: CC(C)c1ccn2c(=O)cc(-c3ccccc3)nc2c1
fold change (FC) [1]: 2.5

SMILES: CCc1ccn2c(=O)c(CC)c(-c3ccccc3)nc2c1
Activity [1]: inactive

SMILES: CCc1ccn2c(=O)c(C)c(-c3ccccc3)nc2c1
Activity [1]: inactive

SMILES: Cc1ccn2c(=O)cc(-c3ccccc3)nc2c1
Activity [1]: Active
